Assay outcomes deposited in PubChem BioAssay by several laboratories.
PPC-1+TRAIL kill = compounds killing PPC-1 cancer cells with TRAIL present, primary screen, TRAIL potentiator project, ATPLite luminescence, uHTS | PPC-1 cells + TRAIL, ATPLite viability luminescence | cell killing (% activity), % at 4 µM or 5 µM | 0.41% of 220,000 active | AID 1443, 2008;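 active = cell killing above 50% in the first pass at 4 µM, then a duplicate retest at 5 µM averaging 50% or more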;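 also: plate controls were cells with TRAIL plus DMSO for no effect and medium-only wells lacking cells for full effect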
HSP90 inh = HSP90 inhibitors, primary screen, cell lysate, luminescence. Rabbit reticulocyte lysate, luciferase refolding luminescence, 3 h. 0.91% of 290,000 active. inhibition, % at 5.6 µM. Heat shock protein HSP 90 (rabbit reticulocyte lysate; luciferase refolding);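 active = inhibition above the screen-wide mean plus 3 SD, computed separately per campaign, cut at about 16% in these data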;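 also: 0% = DMSO wells and 100% = 60 µM geldanamycin wells; inhibitors lower the luminescence because luciferase stays unfolded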
FLuc inh counter = firefly luciferase enzyme inhibitors, primary screen, artefact control for luciferase-based inhibitor screens, biochemical, luminescence, ATPLite; inhibition, % at 10 µM; 10 min; 1.5% of 200,000 active; Luciferin 4-monooxygenase (Photinus pyralis), P08659;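 active = inhibition above about 50% when tested at 10 µM, limit read from the data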
Target sequence (P08659 whole entry, looked up): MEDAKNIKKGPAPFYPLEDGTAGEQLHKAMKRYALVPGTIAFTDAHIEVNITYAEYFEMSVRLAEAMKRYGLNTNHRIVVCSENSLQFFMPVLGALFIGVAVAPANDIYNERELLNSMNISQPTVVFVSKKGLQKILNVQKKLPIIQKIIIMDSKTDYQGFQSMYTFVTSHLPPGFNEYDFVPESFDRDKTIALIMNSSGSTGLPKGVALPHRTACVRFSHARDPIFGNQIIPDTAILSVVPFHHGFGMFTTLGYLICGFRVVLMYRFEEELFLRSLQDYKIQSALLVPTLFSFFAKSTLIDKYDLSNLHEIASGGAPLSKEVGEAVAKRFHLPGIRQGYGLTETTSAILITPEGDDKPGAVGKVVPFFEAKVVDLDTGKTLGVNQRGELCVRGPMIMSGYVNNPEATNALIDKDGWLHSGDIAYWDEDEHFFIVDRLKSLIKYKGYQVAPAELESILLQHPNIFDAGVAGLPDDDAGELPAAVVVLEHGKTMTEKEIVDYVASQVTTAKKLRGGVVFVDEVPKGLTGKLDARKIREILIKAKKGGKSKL
C8 TRAIL sens = viability loss with TRAIL in NB7+C8 cells, primary screen, TRAIL sensitizer project, cell-based, ATPlite luminescence. 1% of 360,000 active. AID 624354, 2012. inhibition (viability loss, TRAIL sensitization), % at 10 µM;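 active = compounds causing at least 50% loss of cell viability in the single-dose screen, relative to plate controls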
STAT3 inh-1 = IL-6 driven STAT3 reporter inhibitors, primary screen, U3A cells, luciferase, luminescence, MLSCN library; 0.89% of 190,000 active; inhibition, % at 5.5 µM; IL-6 STAT3-luciferase reporter; host cell line lacks STAT1;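 active = inhibition above the mean inhibition across all screened compounds plus 3 SD, cut at about 44% in these data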;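 also: 0% = DMSO only wells and 100% = 100 µM nifuroxazide control wells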
FLuc stim CS = FLuc activators, initial screening, artefact control for FLuc-dependent activation tests, biochemical, ATPlite luminescence; activation factor at 10 µM; ATPlite luciferase biochemical, 10 min; 0 = ATP-free wells, 1 = DMSO control; 200,000 tested, under 10 active; Luciferin 4-monooxygenase (Photinus pyralis), P08659;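 active = luciferase activation factor, scaled between plate controls, of at least 2 with compound at 10 µM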
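Assay system: Luciferase/luciferin detection reagent, cell-free biochemical luciferase assay / Also added: ATP substrate / Schedule: 10 min at ambient temperature / Measured by: luminescence measurement of luciferase light output / Benchmarks: low control with PBS replacing ATP, high control enzyme plus ATP without compound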
STAT3 inh-2 = STAT3 reporter inhibitors, retest of hits, confirmation, U3A cells, luciferase, luminescence | inhibition, % at 5.7 µM | IL-6 STAT3 luciferase reporter; cell line lacks STAT1 | 45% of 1,200 active | shares compounds with STAT3 inh-1;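 active = inhibition above the hit cutoff computed for the primary STAT3 screen, cut at about 44% in these data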;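 also: 0% = IL-6 plus DMSO and 100% = IL-6 plus nifuroxazide control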
NFkB inh 2 = NF-kB reporter inhibitors in human cells, confirmation, counter-screen for STAT3 inhibitor project, cell-based, HEK293T, luciferase, TNF-alpha stimulus. shares compounds with STAT3 inh-1. TNF-alpha induced. inhibition, % at 5.7 µM. 36% of 1,200 active. AID 1308, 2008;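 active = inhibition above the mean of solvent-only control wells plus 3 SD, cutoff set per campaign, cut at about 13% in these data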;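 also: 0% = TNF-alpha with DMSO and 100% = TNF-alpha with MG high control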
STAT1 inh 2 = STAT1 reporter inhibitors, IFN-gamma induced, confirmation, counter-screen for STAT3 inhibitor project, cell-based, NIH 3T3, luciferase luminescence; shares compounds with STAT3 inh-1; NIH 3T3 STAT1-luciferase reporter; inhibition, % at 5.7 µM; 27% of 1,200 active; AID 1317, 2008;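 active = inhibition above the mean plus 3 SD of solvent-only control wells, limit set per screening run, cut at about 16% in these data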;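 also: 0% = DMSO with IFN-gamma and 100% = nifuroxazide control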
PPC-1 tox = cytotoxicity in PPC-1 cells, confirmation, cytotoxicity control for TRAIL apoptosis potentiator project, cell-based, ATP content luminescence; shares compounds with PPC-1+TRAIL kill; PPC-1 viability, ATPlite luminescence, overnight; cytotoxicity, % at 5 µM; 50% of 1,200 active; AID 1447, 2008;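 active = reconfirmed compounds whose average cytotoxicity reaches 50% or more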;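 also: 0% = DMSO-treated cells and 100% = wells holding medium but no cells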
HSP90 confirm = HSP90 inhibitors, confirmation, cell lysate, luminescence | 64% of 2,300 active | rabbit reticulocyte lysate, luciferase refolding luminescence, 3 h | inhibition, % at 5.9 µM | shares compounds with HSP90 inh | AID 1846, 2009; in the data active = inhibition above about 18%;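 also: 0% = vehicle wells and 100% = reference inhibitor wells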
luciferase ctr = firefly luciferase inhibitors, HSP90 counter-screen, confirmation, artefact control for HSP90 inhibitor project, biochemical, luminescence, triplicate; shares compounds with HSP90 inh; purified native firefly luciferase; inhibition, % at 5.9 µM; 48% of 2,300 active;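 active = inhibition above the mean inhibition of all tested sample wells plus 3 SD, cut at about 10% in these data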;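 also: 0% = DMSO with luciferase and 100% = wells lacking luciferase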
* marks the source's active call; other numbers are inactive results. This is a sample that favours compounds with a hit; in the whole collection about 2.2% have one here.

`COc1ccc(C(C(=O)NC2CCCC2)n2c(CSCCOc3ccccc3)nc3ccccc32)cc1` (stereo unspecified) gave C8 TRAIL sens 12.
`COc1ccc(F)cc1CSc1nnnn1-c1ccc(O)cc1` gave HSP90 inh -3 and C8 TRAIL sens 5.
O=C(c1cccs1)c1ccc(-c2cccs2)s1 was read as PPC-1+TRAIL kill 25, HSP90 inh 29*, FLuc inh counter 78*, C8 TRAIL sens 51*, STAT3 inh-1 61*, FLuc stim CS 0.2, STAT3 inh-2 21, NFkB inh 2 -8, STAT1 inh 2 -77, HSP90 confirm 61* and luciferase ctr 53*.
Screening CCOc1ccc(-c2ccc(SCC)nn2)cc1 returned PPC-1+TRAIL kill 60*, HSP90 inh 18*, FLuc inh counter 86*, C8 TRAIL sens 73*, STAT3 inh-1 72*, FLuc stim CS 0.1, STAT3 inh-2 31, NFkB inh 2 1, STAT1 inh 2 -83, PPC-1 tox 57*, HSP90 confirm 56* and luciferase ctr 39*.
`O=C(N/N=C/c1ccc2c(c1)OCO2)c1ccccn1` gave PPC-1+TRAIL kill 58*, HSP90 inh 28*, FLuc inh counter 88*, C8 TRAIL sens 73*, STAT3 inh-1 55*, FLuc stim CS 0.1, STAT3 inh-2 13, NFkB inh 2 -9, STAT1 inh 2 -54, PPC-1 tox 60*, HSP90 confirm 57* and luciferase ctr 36*.
O=C(NCCOc1ccccc1)c1ccc2c(c1)OCO2 was read as PPC-1+TRAIL kill 27, HSP90 inh 48*, FLuc inh counter 51*, C8 TRAIL sens 24, STAT3 inh-1 76*, FLuc stim CS 0.5, STAT3 inh-2 39, NFkB inh 2 26*, STAT1 inh 2 -20, HSP90 confirm 71* and luciferase ctr 67*.
`c1ccc(CNCCC(Cc2ccccc2)c2ccco2)cc1` (stereo unspecified) gave PPC-1+TRAIL kill 4, HSP90 inh 2 and C8 TRAIL sens 13.
For O=C(Nc1cccc(O)c1)c1noc2c1CCCCC2 the results were PPC-1+TRAIL kill -2, HSP90 inh 60*, FLuc inh counter 86*, C8 TRAIL sens 60*, STAT3 inh-1 83*, FLuc stim CS 0.1, STAT3 inh-2 72*, NFkB inh 2 29*, STAT1 inh 2 6, HSP90 confirm 69* and luciferase ctr 57*.
For Cc1ccc(/C=C/C(=O)c2ccc(O)cc2)cc1 the results were PPC-1+TRAIL kill 41, HSP90 inh -2 and C8 TRAIL sens 39.
Screening COc1ccc2nc(NC(=O)c3ccoc3C)sc2c1 returned PPC-1+TRAIL kill 9, HSP90 inh 22*, FLuc inh counter 51*, C8 TRAIL sens 39, STAT3 inh-1 63*, FLuc stim CS 0.5, STAT3 inh-2 28, NFkB inh 2 -16, STAT1 inh 2 -104, HSP90 confirm 41* and luciferase ctr 30*.
COc1ccc(OCC(=O)Nc2nccs2)cc1 was read as PPC-1+TRAIL kill 48, HSP90 inh 31*, FLuc inh counter 75*, C8 TRAIL sens 48, STAT3 inh-1 69*, FLuc stim CS 0.2, STAT3 inh-2 29, NFkB inh 2 -17, STAT1 inh 2 -40, HSP90 confirm 60* and luciferase ctr 39*.
`COc1ccc(C(=O)Nn2c(SCC(=O)NC3CCCCC3)nc3ccccc3c2=O)cc1` gave PPC-1+TRAIL kill 48, HSP90 inh 62*, FLuc inh counter 58*, C8 TRAIL sens 38, STAT3 inh-1 51*, FLuc stim CS 0.4, STAT3 inh-2 9, NFkB inh 2 -2, STAT1 inh 2 -54, HSP90 confirm 71* and luciferase ctr 65*.
CN(C)c1ccc(NC(=O)c2cnsn2)cc1 was read as PPC-1+TRAIL kill 32, HSP90 inh 26*, FLuc inh counter 72*, C8 TRAIL sens 29, STAT3 inh-1 50*, FLuc stim CS 0.3, STAT3 inh-2 16, NFkB inh 2 -14, STAT1 inh 2 -36, HSP90 confirm 48* and luciferase ctr 40*.
CCN(CC)CCNC(=O)c1ccc(NC(=O)C2CC(=O)N(c3ccc4c(c3)OCCO4)C2)cc1 (stereo unspecified) was read as C8 TRAIL sens -4.
`COc1ccc(OC)c(-c2cc(C(=O)Nc3c(C)nn(Cc4ccc(Cl)cc4)c3C)no2)c1` gave PPC-1+TRAIL kill -6, HSP90 inh -4, FLuc inh counter -2, C8 TRAIL sens 2, STAT3 inh-1 14 and FLuc stim CS 1.
For Nc1ccc2nc(-c3ccccc3)c(-c3ccccc3)nc2c1 the results were HSP90 inh 6 and C8 TRAIL sens 6.
Screening Cc1csc(SCC(=O)c2cc(C)n(Cc3cccs3)c2C)n1 returned PPC-1+TRAIL kill 30, HSP90 inh 65*, FLuc inh counter 89*, C8 TRAIL sens 79*, STAT3 inh-1 79*, FLuc stim CS 0.1, STAT3 inh-2 52*, NFkB inh 2 24*, STAT1 inh 2 -26, HSP90 confirm 85* and luciferase ctr 81*.
